For six molecules, Activity and viability results are on record in ChEMBL document CHEMBL1146564, “Absolute configuration of sesquiterpenes from Crossopetalum tonduzii and their inhibitory effects on Epstein-Barr virus early antigen activation in Raji cells” (J Nat Prod, 2003).

What all share (format): cell-based
Data set [1] relates to Raji. Briefly: Inhibition of 12-O-tetradecanoylphorbol-13-acetate-induced EBV-early antigen activation in human Raji cells at 100 molar ratio after 48 hrs relative to TPA. Also on record: scale not given: the % may be the effect or the level left. Particulars: human gammaherpesvirus 4. A digest of the protocol: (§1)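 EBV-EA induction in Raji cells (RPMI-1640). Cells were held 48 h at 37 °C with n-butyric acid (4 mmol), TPA (32 pmol = 20 ng/mL) and compound at 10–1000 mol ratio/TPA (0.32–32 nmol). EA-positive cells were detected on smears by indirect immunofluorescence. Induction is expressed as percentage relative to the TPA-only positive control. β-Carotene served as reference.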

Data set [2] deals with Raji. Kind of data set: Inhibition of 12-O-tetradecanoylphorbol-13-acetate-induced EBV-early antigen activation in human Raji cells at 500 molar ratio after 48 hrs relative to TPA. Set-up: scale not given: the % may be the effect or the level left. Particulars: human gammaherpesvirus 4. The procedure, abridged: as §1
Data set [3] deals with Raji. Briefly: Inhibition of 12-O-tetradecanoylphorbol-13-acetate-induced EBV-early antigen activation in human Raji cells at 1000 molar ratio after 48 hrs relative to TPA. Set-up: scale not given: the % may be the effect or the level left. The settings on record: human gammaherpesvirus 4. A digest of the protocol: as §1
For data set [4], the system named is Raji. Kind of data set: Inhibition of 12-O-tetradecanoylphorbol-13-acetate-induced EBV-early antigen activation in human Raji cells at 10 molar ratio after 48 hrs relative to TPA. Also on record: scale not given: the % may be the effect or the level left. The settings on record: human gammaherpesvirus 4. The procedure, abridged:
as §1

Data set [5] in a line: Cytotoxicity against human Raji cells assessed as cell viability at 1000 molar ratio/TPA after 48 hrs. Particulars: read-out: Activity. A digest of the protocol: (§2)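 Raji cells (EBV genome-carrying Burkitt's lymphoma lymphoblastoid line) in RPMI-1640 were incubated 48 h at 37 °C with n-butyric acid (4 mmol), TPA (32 pmol = 20 ng/mL) and test compound at 10, 100, 500 or 1000 mol ratio to TPA (0.32, 3.2, 16, 32 nmol). Viability is given as percentage of Raji cells.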

The nature of data set [6]: Cytotoxicity against human Raji cells assessed as cell viability at 500 molar ratio/TPA after 48 hrs. The settings on record: read-out: Activity. A digest of the protocol: as §2
Data set [7] is described as follows: Cytotoxicity against human Raji cells assessed as cell viability at 100 molar ratio/TPA after 48 hrs. The settings on record: read-out: Activity. A digest of the protocol: as §2
The nature of data set [8]: Cytotoxicity against human Raji cells assessed as cell viability at 10 molar ratio/TPA after 48 hrs. Particulars: read-out: Activity. A digest of the protocol:
as §2

Structures are written as SMILES. Some results are limits rather than exact numbers.

Turning to `CCC(C)C(=O)OC[C@]12[C@H](OC(=O)c3ccccc3)[C@@H](O)[C@@H]3[C@@H](O)[C@]1(OC3(C)C)[C@@](C)(O)C[C@H](OC(C)=O)[C@@H]2OC(C)=O` (stereo not given in full), the Activity is 74% in the data set with Raji [1], 32.7% in the data set with Raji [2], 0% in the data set with Raji [3] and 90.1% in the data set on Raji [4]. Also, in data set [5], the viability at 48 h, 1000 molar ratio/TPA stood at 60%. Moreover, the viability at 48 h, 500 molar ratio/TPA in data set [6] was more than 80%. For the same molecule, the viability at 48 h, 100 molar ratio/TPA in data set [7] was more than 80%. The viability at 48 h, 10 molar ratio/TPA in data set [8] is more than 80%.
For the molecule `CCC(C)C(=O)OC[C@]12[C@H](OC(=O)c3ccccc3)[C@@H](OC(C)=O)[C@@H]3[C@@H](OC(C)=O)[C@]1(OC3(C)C)[C@@](C)(O)C[C@H](O)[C@@H]2OC(C)=O` (stereo not given in full), the Activity with Raji [1] worked out at 73.7%; in the data set with Raji [2], 31.2%; with Raji [3], 0%; in the data set with Raji [4] it was 90.5%. Further, the viability at 48 h, 1000 molar ratio/TPA in data set [5] came to 60%. For the same molecule, in data set [6], the viability at 48 h, 500 molar ratio/TPA is more than 80%. The viability at 48 h, 100 molar ratio/TPA in data set [7] is more than 80%. In addition, in data set [8], the viability at 48 h, 10 molar ratio/TPA was more than 80%.
For the molecule `CC1=C(/C=C/C(C)=C/C=C/C(C)=C/C=C/C=C(C)/C=C/C=C(C)/C=C/C2=C(C)CCCC2(C)C)C(C)(C)CCC1` [BETA CAROTENE], the values for the Activity in the data set with Raji [3] and with Raji [4] were 8.6% and 100%, respectively. Further, the viability at 48 h, 500 molar ratio/TPA in data set [6] came out at 80%. Further, the viability at 48 h, 100 molar ratio/TPA in data set [7] is 100%. The viability at 48 h, 10 molar ratio/TPA in data set [8] amounted to 100%.
On to `CCC(C)C(=O)OC[C@]12[C@H](OC(=O)c3ccccc3)[C@@H](OC(C)=O)[C@@H]3[C@@H](OC(C)=O)[C@]1(OC3(C)C)[C@@](C)(O)C[C@H](OC(=O)c1ccccc1)[C@@H]2OC(C)=O` (stereo not given in full), for which the Activity in the data set with Raji [1] came to 75.9%; with Raji [2], 33.8%; in the data set with Raji [3], 4.6%; with Raji [4] it was 96%. Further, in data set [5], the viability at 48 h, 1000 molar ratio/TPA came to 60%. Moreover, in data set [6], the viability at 48 h, 500 molar ratio/TPA is more than 80%. The viability at 48 h, 100 molar ratio/TPA in data set [7] was more than 80%. For the same molecule, the viability at 48 h, 10 molar ratio/TPA in data set [8] is more than 80%.
Regarding `CCC(C)C(=O)OC[C@]12[C@H](OC(=O)c3ccccc3)[C@@H](OC(C)=O)[C@@H]3[C@@H](OC(C)=O)[C@]1(OC3(C)C)[C@@](C)(O)C[C@H](OC(C)=O)[C@@H]2OC(C)=O` (stereo not given in full), the Activity was 79.2% in the data set with Raji [1], 22% in the data set with Raji [2], 0% in the data set on Raji [3] and 96.7% in the data set on Raji [4]. In addition, the viability at 48 h, 1000 molar ratio/TPA in data set [5] worked out at 70%. In data set [6], the viability at 48 h, 500 molar ratio/TPA is more than 80%. The viability at 48 h, 100 molar ratio/TPA in data set [7] was more than 80%. Moreover, in data set [8], the viability at 48 h, 10 molar ratio/TPA is more than 80%.
`CCC(C)C(=O)OC[C@]12[C@H](OC(=O)c3ccccc3)[C@@H](OC(C)=O)[C@@H]3[C@@H](O)[C@]1(OC3(C)C)[C@@](C)(O)C[C@H](OC(C)=O)[C@@H]2OC(C)=O` (stereo not given in full): the Activity with Raji [1] is 77.4%; in the data set on Raji [2] it was 21.8%; in the data set with Raji [3] it was 0%; in the data set with Raji [4], 94.1%. Besides, the viability at 48 h, 1000 molar ratio/TPA in data set [5] came out at 70%. Besides, the viability at 48 h, 500 molar ratio/TPA in data set [6] is more than 80%. Besides, the viability at 48 h, 100 molar ratio/TPA in data set [7] is more than 80%. Also, in data set [8], the viability at 48 h, 10 molar ratio/TPA was more than 80%.
